This note sets out measurements from ChEMBL document CHEMBL2321715, “Design and synthesis of novel 2-methyl-4,5-substitutedbenzo[f]-3,3a,4,5-tetrahydro-pyrazolo[1,5-d][1,4]oxazepin-8(7H)-one derivatives as telomerase inhibitors” (Bioorg Med Chem Lett, 2013).

Test [1] concerns the target Telomerase reverse transcriptase (Homo sapiens, UniProt O14746). The experiment in a line: Inhibition of telomerase activity in human MGC803 cells after 24 hrs by TRAP-PCR-ELISA assay. A general note: ELISA stands for enzyme-linked immunosorbent assay.
Test [2] in a line: Downregulation of cyclin D1 expression in human MGC803 cells after 48 hrs by Western blot analysis. The class given is functional, cell-based. The note with it: MGC-803. The method in brief:
(§1)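 MGC-803 cells exposed 48 h; lysed in RIPA buffer, protein measured by BCA, […] total protein run on SDS–PAGE and blotted to PVDF. Primary antibodies 1 h in TBS/Tween-20 (0.075%) with 3% Marvel: anti-TERT, anti-β-actin, anti-Cyclin D1, anti-phospho-AKT, anti-AKT, each 1:500. HRP secondaries, ECL detection. DMSO vehicle control; LY used as comparator.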
(A western blot detects proteins with antibodies after separation by electrophoresis.)

Test [3] is described as follows: Downregulation of TERT expression in human MGC803 cells after 48 hrs by Western blot analysis. In kind it is functional, cell-based. The conditions noted are these: MGC-803. In outline:
as §1

The test system of test [4] is MGC-803. The experiment in a line: Inhibition of PI3K-mediated Akt phosphorylation in human MGC803 cells after 48 hrs by Western blot analysis. The class given is cell-based. In outline:
as §1

The source made the active and inactive calls. No cut-off for these calls is given here.

Broadly, the IC50 is the concentration that inhibits the measured activity by half.

Chain of Telomerase reverse transcriptase (O14746 whole entry): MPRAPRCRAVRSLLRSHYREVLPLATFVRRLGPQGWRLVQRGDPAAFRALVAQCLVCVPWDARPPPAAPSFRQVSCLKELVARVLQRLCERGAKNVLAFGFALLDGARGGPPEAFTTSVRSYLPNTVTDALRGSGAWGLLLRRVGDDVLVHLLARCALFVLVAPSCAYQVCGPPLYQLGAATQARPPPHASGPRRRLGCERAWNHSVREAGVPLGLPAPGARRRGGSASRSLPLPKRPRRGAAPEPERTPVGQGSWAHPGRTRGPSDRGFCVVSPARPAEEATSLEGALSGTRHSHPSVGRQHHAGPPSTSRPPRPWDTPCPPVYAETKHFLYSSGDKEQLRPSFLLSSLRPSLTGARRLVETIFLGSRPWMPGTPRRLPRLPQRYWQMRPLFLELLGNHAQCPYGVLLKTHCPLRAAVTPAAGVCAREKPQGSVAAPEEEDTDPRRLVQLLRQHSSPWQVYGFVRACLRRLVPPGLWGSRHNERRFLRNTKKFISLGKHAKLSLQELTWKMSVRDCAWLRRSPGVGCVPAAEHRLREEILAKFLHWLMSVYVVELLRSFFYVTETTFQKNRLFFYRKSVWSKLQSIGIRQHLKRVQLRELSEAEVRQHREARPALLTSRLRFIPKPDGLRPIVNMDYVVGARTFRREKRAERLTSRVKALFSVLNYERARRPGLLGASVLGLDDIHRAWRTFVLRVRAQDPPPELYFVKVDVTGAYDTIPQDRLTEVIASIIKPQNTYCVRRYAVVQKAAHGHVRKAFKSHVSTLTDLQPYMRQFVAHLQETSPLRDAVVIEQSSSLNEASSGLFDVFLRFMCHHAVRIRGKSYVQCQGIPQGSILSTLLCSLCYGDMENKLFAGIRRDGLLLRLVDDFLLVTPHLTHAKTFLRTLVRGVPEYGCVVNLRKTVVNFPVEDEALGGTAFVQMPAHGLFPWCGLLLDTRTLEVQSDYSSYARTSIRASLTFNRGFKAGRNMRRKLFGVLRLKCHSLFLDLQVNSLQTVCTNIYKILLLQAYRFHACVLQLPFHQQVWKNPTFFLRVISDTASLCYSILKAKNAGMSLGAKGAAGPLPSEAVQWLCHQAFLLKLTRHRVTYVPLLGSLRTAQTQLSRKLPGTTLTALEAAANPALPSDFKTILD

With `CC1=NN2C(=O)COc3ccccc3C2C1` (centres undefined), in test [1], the midpoint of inhibition, the IC50, lay at 14.8 µM.

In test [1], `CC1=NN2C(=O)COc3ccc(Cl)cc3C2C1` (centres undefined) displayed an IC50 of 1.71 µM. Also, the result in test [2] and in test [3] was Active. In test [4], the inhibition entry was “Active”.

The molecule `COc1cccc2c1OCC(=O)N1N=C(C)CC21` (centres undefined) had an IC50 in test [1] of 10.8 µM. Also, the result in test [3] was Active.

In turn, `CC1=NN2C(=O)COc3c(Br)cc(Br)cc3C2C1` (centres undefined) had an IC50 in test [1] of 0.78 µM. Moreover, the outcome in test [2] and in test [3] was Active. Moreover, the inhibition entry in test [4] was “Active”.

Molecule `CC1=NN2C(=O)COc3cc(C)ccc3C2C1` (centres undefined) gave an IC50 in test [1] of 21.9 µM. In addition, in test [3], the outcome was Active.

The molecule `CC[n+]1c(-c2ccccc2)c2cc(N)ccc2c2ccc(N)cc21` [HOMIDIUM BROMIDE] returned an IC50 in test [1] of 2.39 µM.

Turning to `CC1=NN2C(=O)COc3ccc(C(F)(F)F)cc3C2C1` (centres undefined), the IC50 in test [1] came out at 3.14 µM. Also, the result in test [3] was Active.

As to `CC1=NN2C(=O)COc3c(F)cccc3C2C1` (centres undefined), in test [1], half-maximal inhibition (IC50) required 2.11 µM. Also, the result in test [3] was Active.

In the case of `CC1=NN2C(=O)COc3cc([N+](=O)[O-])ccc3C2C1` (centres undefined), the IC50 in test [1] was determined as 6.6 µM.
